Diaph act CS – diaphorase activation or chemical reduction counter-screen. Diaphorase/resazurin coupled assay, resorufin fluorescence, 16 min; stronger effect = higher value; 1 = vehicle wells, 0 = NADH-free wells. activation factor at 20 µM. actives 0.005% (n = 190,000). AID 1229;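 active means diaphorase activity raised at least twofold by the compound at 20 µM; inactive means activation factor below 2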
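test system = bacterial diaphorase enzyme (C. kluyveri) | quantity = enzyme 0.07 U/mL final | reagent = NADH substrate 0.114 mM plus resazurin dye 0.1 mM, final | incubation = 16 min enzyme reaction, ambient temperature | buffer or medium = HEPES pH 7.4 buffer with MgCl2 and Tween 20 | signal = fluorescence of resorufin, 544 nm excitation, 590 nm emission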
NCF1 inh – p47phox (human) inhibition; actives 0.53% (n = 220,000); inhibition, % at 24.7 µM; p47phox/p22phox peptide binding, fluorescence polarization, 2 h; AID 1274; P14598;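 active means inhibition above about 30%, limit read from the data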;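 further: 0% = p47phox with labelled peptide and 100% = labelled peptide alone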
Target sequence (P14598 whole entry, looked up): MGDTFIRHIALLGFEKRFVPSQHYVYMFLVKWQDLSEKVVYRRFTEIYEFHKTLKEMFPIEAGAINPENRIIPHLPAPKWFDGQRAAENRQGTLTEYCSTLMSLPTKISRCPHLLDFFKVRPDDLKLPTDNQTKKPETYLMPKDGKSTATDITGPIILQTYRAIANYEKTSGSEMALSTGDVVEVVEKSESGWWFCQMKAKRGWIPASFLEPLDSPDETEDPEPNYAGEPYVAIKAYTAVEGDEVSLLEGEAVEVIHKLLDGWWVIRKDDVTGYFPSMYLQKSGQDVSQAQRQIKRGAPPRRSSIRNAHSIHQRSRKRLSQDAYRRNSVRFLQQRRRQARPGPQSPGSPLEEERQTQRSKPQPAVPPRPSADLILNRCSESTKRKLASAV
Diaphorase inh – inhibits diaphorase or chemically oxidizes, flagging diaphorase assay artifacts; diaphorase resazurin-to-resorufin fluorescence, NADH, 16 min; bacterial (C. kluyveri) enzyme, not human; inhibition, % at 20 µM; actives 0.69% (n = 190,000);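 active means primary screen inhibition at 20 µM above a set limit, cut at about 50% in these data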;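 further: plate controls were DMSO with full reaction for no effect and wells lacking NADH for full effect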
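System: Diaphorase enzyme from Clostridium kluyveri | Amount: Enzyme working solution with 0.14 U/mL diaphorase | Benchmarks: No-NADH positive control and DMSO neutral control | Signal: Fluorescence of resorufin formed from resazurin, Ex 544/Em 590 nm | Schedule: 16-min room-temperature incubation before reading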
Efa HMGR inh – blocks class II HMG-CoA reductase of Enterococcus faecalis; purified E. faecalis HMGR, NADPH absorbance 340 nm kinetic; inhibition, % at 10 µM; actives 0.41% (n = 190,000); AID 1066;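 active means inhibition above a set limit, the median over all tested compounds plus 3 SD, cut at about 9.5% in these data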;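 further: enzyme runs in reverse so mevalonate oxidation gives rising NADPH absorbance; 0% = complete reaction with DMSO and 100% = background rate lacking mevalonate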
ABCG2 block – human ABCG2 inhibition, ABCB1 as counter-screen. Q9UNQ0. IgMXP3 cells, JC-1 efflux, flow cytometry. inhibition, % at 6.6 µM. actives 0.1% (n = 190,000);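 active means inhibition above 80%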;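 further: 0% = DMSO and 100% = nicardipine control wells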
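Test system: IgMXP3 cells (ABCG2) mixed with DDAO far-red-labelled CCRF-Adr cells (ABCB1). Reagent: JC-1 transporter substrate. Compound dosing: single test compound dose, 6.6 µM final. Times: 10 min compound exposure, 25 °C. Detection: flow cytometry of retained JC-1 fluorescence. Read-out basis: efflux inhibition in percent versus controls. Controls: nicardipine and DMSO wells.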
ABCB1 block – human ABCB1 inhibition, ABCG2 as counter-screen; P08183; CCRF-Adr cells, JC-1 efflux, flow cytometry; inhibition, % at 6.6 µM; actives 0.067% (n = 190,000); AID 1326; in the data active means inhibition above about 40%;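 further: 0% = vehicle and 100% = reference inhibitor; higher value means more JC-1 retained so stronger ABCB1 efflux block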
An asterisk follows results filed as active; nt = not tested or not shown; + = active, no number. An excerpt weighted towards active compounds, which were near 1.6% of everything screened.

SMILES	Diaph act CS	NCF1 inh	Diaphorase inh	Efa HMGR inh	ABCG2 block	ABCB1 block
Cc1onc(-c2ccccc2)c1C(=O)Nc1sc2c(c1C#N)CCC(C)C2 (stereo unspecified)	0.8	-17	21	-1	6	1
Oc1ccc(C=Nc2ccc3ncccc3c2)c(O)c1	0.3	-30	68*	-4	-1	0
Cc1nc2c(C(=O)NCCC3=CCCCC3)c[nH]n2c(=O)c1Cl	0.5	-6	54*	2	0	0
COc1cc(/C=N/NC(=O)c2ccccc2)ccc1O	1	4	0	5	3	0
CCc1cc[n+](-c2nc3ccccc3nc2C(=C=[N-])C#N)cc1	0.8	-9	15	-5	0	0
CCOc1cc(CNc2ccc3cn[nH]c3c2)ccc1OC	0.4	-2	57*	-9	4	1
CCCn1c(=O)c2ccccc2n2c(SCCOc3ccc(OC)cc3)nnc12	0.7	-1	26	-9	7	1
CCc1ccccc1NC(=O)C1CC(c2ccc(F)cc2)=NO1 (stereo unspecified)	0.9	33*	5	-1	20	2
COC(=O)C1=C(C)NC(C)=C(C(=O)OC)C1C1CC=CCC1 (stereo unspecified)	1	-18	-2	15*	3	1
Cc1noc(C)c1COC(=O)Cc1ccc(Cl)c(Cl)c1	0.9	+	12	-5	0	0
[O-][N+]1=c2ccc(Nc3ccccc3)cc2=NC12CCCCC2	0.3	-2	72*	-4	1	0
CCOc1ccc(CN2CCN(Cc3cc4ccccc4[nH]3)CC2CCO)cc1 (stereo unspecified)	0.8	-19	15	14*	-4	-1
CCCCn1c(=O)[nH]c2nc3cc(N)ccc3nc2c1=O	0.3	-13	67*	2	13	0
COC(=O)c1cc(OC)c(OC)cc1NC(=O)c1cccc(C)c1	0.9	-3	9	-4	4	2
O=C1C2C3C=CC(C2C(=O)N1c1ccccc1O)C1C2C(=O)N(c4ccccc4O)C(=O)C2C31 (stereo unspecified)	1	-4	4	-3	-1	0
COc1ccc(/C=N/NC(=O)c2nn(-c3ccc(C)c(C)c3)c(=O)c3ccccc23)cc1	0.8	+	22	-1	-2	-1
CCOC(=O)c1cc(C(C)=O)c(=O)n(C)c1N	0.8	0	16	-1	1	0
Cc1cc(OCC(=O)Nc2ccc(F)c(F)c2)nc(C(C)C)n1	0.9	165*	7	1	0	0
CC(=O)Nc1ccc(C(=O)Nc2cccc(-c3cnc4ccccc4n3)c2)cc1	0.9	33*	5	-3	9	0
CCN(Cc1cc(=O)n2cc(Cl)c(C)c(Cl)c2n1)Cc1nc2ccccc2c(=O)[nH]1	0.8	-12	23	10*	4	4
Cc1csc(SCCn2c(N3CCOCC3)nc3c2c(=O)[nH]c(=O)n3C)n1	0.8	1	16	-5	1	0
CCCN(CCC)S(=O)(=O)c1cccc(C(=O)Nc2ccc3c(c2)OCO3)c1	0.8	165*	21	-4	0	0
Nc1ccc(C(=O)O)c(O)c1	0.8	-10	22	-3	-5	-1
Cc1nnc(SCC(=O)N2CCc3ccccc32)s1	0.8	-10	19	-2	5	43*
CCOC(=O)c1ccc(-c2ccc(/C=N/NC(=O)CN(c3cccc(C)c3)S(C)(=O)=O)o2)cc1	1	31*	2	0	18	-1
SMILES	Diaph act CS	NCF1 inh	Diaphorase inh	Efa HMGR inh	ABCG2 block	ABCB1 block
CCCCCCCCCCCCCCCC[n+]1ccc(/C=N/O)cc1	2*	97*	-103	-1	2	1
CC(=O)c1cccc(N(C(=O)Cn2nnc3ccccc32)C(C(=O)NC2CCCCC2)c2cn(C)nc2C)c1 (stereo unspecified)	0.8	-15	18	-3	nt	nt
Cc1ccc(-c2nnc3ccc(SCC(=O)N4CCCc5ccccc54)nn23)cc1	0.5	14	50*	0	6	11
O=C(c1ccc(-c2ccccc2)cc1)N1CCCC1	0.8	-6	18	1	0	0
CCN(Cc1ccncc1)C(=O)CCc1nnc(CCc2ccccc2OC)o1	1	-3	3	-10	2	1
CCN(CC)C(=O)CSc1nc2c(sc(=S)n2-c2ccccc2)c(=O)n1Cc1ccco1	0.5	-11	51*	-4	0	0
Cc1[nH]nc2cn[nH]c12	0.9	0	6	-3	0	0
CC(C)CNC(=O)COC(=O)c1cc(S(=O)(=O)N(C)C)ccc1N1CCCC1	0.9	1	10	-3	3	0
CCOC(=S)N/C(=N\S(=O)(=O)c1ccccc1)c1ccccc1	0.9	-2	9	-7	3	0
CCCNC(=O)Cn1c(=O)cnc2ccccc21	0.9	-3	7	-7	3	0
CCOC(=O)c1c(C)oc2c1c(C=NC1CCS(=O)(=O)C1)c(O)c1ccccc12 (stereo unspecified)	0.2	3	76*	-2	15	1
CCOC(=O)C1=C(N)N2C(=O)C(C)SC2=C(C(=O)OCC)C1c1ccccc1 (stereo unspecified)	0.8	2	22	-1	6	3
COc1ccc(NC(=O)N(Cc2cc3ccc(OC)cc3[nH]c2=O)CC2CCCO2)cc1 (stereo unspecified)	0.9	-4	10	17*	2	0
O=C(Oc1cccc2c(O)cccc12)c1ccccc1	0.8	-13	24	1	3	1
CC(=O)Nc1ccc2c(c1)OCCO2	0.9	nt	8	16*	3	0
O=C(O)c1cc(-c2ccc(N3CCOCC3)cc2)nn1-c1ccccc1Cl	0.9	-15	5	21*	1	1
Cc1cc(=O)[nH]c(=S)n1-c1ccccc1	0.8	5	21	-2	2	0
O=C(NC1CCS(=O)(=O)C1)/C(=C\c1ccco1)NC(=O)c1ccccc1 (stereo unspecified)	nt	-10	nt	nt	nt	nt
CCOC(=O)c1c(C)[nH]c(C)c1C(=O)CSc1nncs1	0.9	-9	12	10*	2	-2
O=C(NCCc1c[nH]c2ccccc12)C(=O)NCC(c1cccnc1)N1CCN(c2ccccc2)CC1 (stereo unspecified)	0.8	-1	18	-2	20	5

Assay outcomes as filed in PubChem.
